{"source": "ChEMBL document CHEMBL1121527", "about": "“Heterocyclic analogues of the antihypertensive beta-adrenergic blocking agent (S)-2-[3-(ter-butylamino)-2-hydroxypropoxy]-3-cyanopyridine” (1980)", "note": "Where “and” joins values, the source holds several entries; their conditions need not be identical. Identical values can stand only once."}
{"tested_on": "Canis familiaris", "assay": "Beta adrenergic blockade activity was measured in anesthetized dogs by blockade of isoproterenol induced hypotension after iv administration", "format": "functional", "conditions": "Canis lupus familiaris", "how_it_was_run": "(§1)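 Mongrel dogs of either sex (8–13 kg) anesthetized with vinbarbital 50 mg/kg iv. Vagi cut, trachea cannulated, with artificial respiration only if required. Blood pressure recorded via femoral artery catheter and heart rate from the pressure pulse. Drugs given through a femoral vein catheter. Isoproterenol challenge at 0.5 μg/kg iv; the resulting hypotension and tachycardia were computed.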", "units": {"ED50": "mg/kg"}}
{"smiles": "CC(C)(C)NCC(O)COc1nscc1Br", "note": "(configuration not stated)", "ED50": 0.003}
{"smiles": "CC(C)(C)NCC(O)COc1nscc1C#N", "note": "(configuration not stated)", "ED50": 0.027}
{"smiles": "CC(C)(C)NCC(O)COc1ncccc1C#N", "note": "(configuration not stated)", "ED50": 0.0052}
{"smiles": "CC(C)(C)NCC(O)COc1ncsc1C#N", "note": "(configuration not stated)", "ED50": 0.03}
{"smiles": "CC(C)NCC(O)COc1cccc2ccccc12", "note": "(configuration not stated) [PROPRANOLOL]", "ED50": 0.019}
{"smiles": "CC(C)(C)NC[C@H](O)COc1nsnc1N1CCOCC1", "note": "[TIMOLOL]", "ED50": 0.0013}
{"tested_on": "Canis familiaris", "assay": "Beta adrenergic blockade activity was measured in anesthetized dogs by blockade of isoproterenol induced tachycardia after iv administration", "format": "functional", "conditions": "Canis lupus familiaris", "how_it_was_run": "as §1", "units": {"ED50": "µg/kg"}}
{"smiles": "CC(C)(C)NCC(O)COc1nscc1Br", "note": "(configuration not stated)", "ED50": 3}
{"smiles": "CC(C)(C)NCC(O)COc1nscc1C#N", "note": "(configuration not stated)", "ED50": 28}
{"smiles": "CC(C)(C)NCC(O)COc1ncccc1C#N", "note": "(configuration not stated)", "ED50": 1.5}
{"smiles": "CC(C)(C)NCC(O)COc1ncsc1C#N", "note": "(configuration not stated)", "ED50": 10}
{"smiles": "CC(C)NCC(O)COc1cccc2ccccc12", "note": "(configuration not stated) [PROPRANOLOL]", "ED50": 51}
{"smiles": "CC(C)(C)NC[C@H](O)COc1nsnc1N1CCOCC1", "note": "[TIMOLOL]", "ED50": 2.4}
{"tested_on": "Canis familiaris", "assay": "Tested for increase in iliac blood flow was measured in anesthetized dogs after timolol administered intravenous at dose 1600 mg/kg", "format": "functional, Canis lupus familiaris, Artery", "conditions": "not given", "units": {"Activity": "mL/min"}}
{"smiles": "CC(C)(C)NCC(O)COc1nscc1Br", "note": "(configuration not stated)", "Activity": 33}
{"tested_on": "Canis familiaris", "assay": "Tested for increase in iliac blood flow was measured in anesthetized dogs before timolol administered intra arterially at dose […]", "format": "functional, Canis lupus familiaris, Artery", "conditions": "not given", "how_it_was_run": "(§2)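 Adult mongrel dogs of either sex (8–13 kg) under vinbarbital 50 mg/kg iv, with vagi cut and trachea cannulated. Carotid arterial pressure recorded. A 3.0 mm flow transducer on the right iliac artery. Intraarterial injections via a left femoral catheter tipped at the iliac bifurcation. Isoproterenol 0.4 μg ia given before and after timolol (320, 800 or 2000 μg/kg iv) to check β-blockade.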", "units": {"Activity": "mL/min"}}
{"smiles": "CC(C)(C)NCC(O)COc1nscc1Br", "note": "(configuration not stated)", "Activity": 31}
{"smiles": "CC(C)(C)NCC(O)COc1nc2ncccc2cc1C#N", "note": "(configuration not stated)", "Activity": 0}
{"smiles": "CC(C)(C)NCC(O)COc1nscc1C#N", "note": "(configuration not stated)", "Activity": 22}
{"smiles": "CC(C)(C)NCC(O)COc1ncccc1C#N", "note": "(configuration not stated)", "Activity": 98}
{"smiles": "CC(C)(C)NCC(O)COc1ncsc1C#N", "note": "(configuration not stated)", "Activity": 125}
{"smiles": "NNc1nncc2ccccc12", "note": "[HYDRALAZINE]", "Activity": 66}
{"tested_on": "Canis familiaris", "assay": "Tested for increase in iliac blood flow was measured in anesthetized dogs after timolol administered intravenous at dose 800 mg/kg", "format": "functional, Canis lupus familiaris, Artery", "conditions": "not given", "how_it_was_run": "as §2", "units": {"Activity": "mL/min"}}
{"smiles": "CC(C)(C)NCC(O)COc1ncccc1C#N", "note": "(configuration not stated)", "Activity": 62}
{"tested_on": "Canis familiaris", "assay": "Tested for increase in iliac blood flow was measured in anesthetized dogs before timolol administered intra arterially at dose 400 mg/kg", "conditions": "not given", "units": {"Activity": "mL/min"}}
{"smiles": "NNc1nncc2ccccc12", "note": "[HYDRALAZINE]", "Activity": 78}
{"tested_on": "Rattus norvegicus", "assay": "Tested for maximum fall in mean arterial pressure in Spontaneously hypertensive rats after peroral administration by using 1% methyl cellulose as vehicle at 0.078 mg/kg", "format": "functional", "conditions": "route oral", "units": {"MAP": "mmHg"}}
{"smiles": "CC(C)(C)NCC(O)COc1ncccc1C#N", "note": "(configuration not stated)", "MAP": 19}
{"smiles": "CC(C)(C)NCC(O)COc1ncsc1C#N", "note": "(configuration not stated)", "MAP": 11}
{"tested_on": "Rattus norvegicus", "assay": "Comparative effect on Maximum fall in mean arterial pressure of spontaneously hypertensive rat at the dose 0.312 mg/kg per os", "format": "functional, Artery", "conditions": "not given", "units": {"MAP": "mmHg"}}
{"smiles": "CC(C)(C)NC[C@H](O)COc1nsnc1N1CCOCC1", "note": "[TIMOLOL]", "MAP": 3}
{"tested_on": "Rattus norvegicus", "assay": "Comparative effect on Maximum fall in mean arterial pressure of spontaneously hypertensive rat at the dose 0.625 mg/kg per os", "format": "functional, Artery", "conditions": "not given", "units": {"MAP": "mmHg"}}
{"smiles": "CC(C)(C)NC[C@H](O)COc1nsnc1N1CCOCC1", "note": "[TIMOLOL]", "MAP": 0}
{"tested_on": "Rattus norvegicus", "assay": "Tested for maximum fall in mean arterial pressure in Spontaneously hypertensive rats after peroral administration by using 1% methyl cellulose as vehicle at 0.312 mg/kg", "format": "functional", "conditions": "route oral", "units": {"MAP": "mmHg"}}
{"smiles": "CC(C)(C)NCC(O)COc1ncccc1C#N", "note": "(configuration not stated)", "MAP": 30}
{"smiles": "CC(C)(C)NCC(O)COc1ncsc1C#N", "note": "(configuration not stated)", "MAP": 26}
{"tested_on": "Rattus norvegicus", "assay": "Tested for maximum fall in mean arterial pressure in Spontaneously hypertensive rats after peroral administration by using 1% methyl cellulose as vehicle at 1.25 mg/kg", "format": "functional", "conditions": "route oral", "units": {"MAP": "mmHg"}}
{"smiles": "CC(C)(C)NCC(O)COc1ncccc1C#N", "note": "(configuration not stated)", "MAP": 47}
{"smiles": "CC(C)(C)NCC(O)COc1ncsc1C#N", "note": "(configuration not stated)", "MAP": 29}
{"smiles": "CC(C)(C)NCC(O)COc1ccsn1", "note": "(configuration not stated)", "MAP": 8}
{"smiles": "Cc1nc(OCC(O)CNC(C)(C)C)c(C(N)=O)s1", "note": "(racemic)", "MAP": 22}
{"smiles": "CC(C)NCC(O)COc1cccc2ccccc12", "note": "(configuration not stated) [PROPRANOLOL]", "MAP": 12}
{"tested_on": "Rattus norvegicus", "assay": "Tested for maximum fall in mean arterial pressure in Spontaneously hypertensive rats after peroral administration by using 1% methyl cellulose as vehicle at 20 mg/kg", "format": "functional", "conditions": "route oral", "units": {"MAP": "mmHg"}}
{"smiles": "CC(C)(C)NCC(O)COc1nscc1Br", "note": "(configuration not stated)", "MAP": 30}
{"smiles": "CCOC(=O)c1sc(SC)nc1OCC(O)CNC(C)(C)C", "note": "(configuration not stated)", "MAP": 15}
{"smiles": "CCOC(=O)c1scnc1OCC(O)CNC(C)(C)C", "note": "(configuration not stated)", "MAP": 9}
{"smiles": "CC(C)(C)NCC(O)COc1nc2ncccc2cc1C#N", "note": "(configuration not stated)", "MAP": 28}
{"smiles": "CC(C)(C)NCC(O)COc1nscc1C#N", "note": "(configuration not stated)", "MAP": 52}
{"smiles": "Cc1nc(OC[C@@H](O)CNC(C)(C)C)c(C(N)=O)s1", "MAP": 11}
{"smiles": "CC(C)(C)NC[C@H](O)COc1nc(-c2ccccc2)sc1C(N)=O", "MAP": 15}
{"smiles": "CC(C)(C)NC[C@H](O)COc1nc(-c2ccccc2)sc1C#N", "MAP": 9}
{"smiles": "Cc1sc(-c2ccccc2)nc1OC[C@@H](O)CNC(C)(C)C", "MAP": 17}
{"smiles": "CCOC(=O)c1sc(-c2ccccc2)nc1OC[C@@H](O)CNC(C)(C)C", "MAP": 10}
{"smiles": "Cc1sc(-c2ccncc2)nc1OC[C@@H](O)CNC(C)(C)C", "MAP": 41}
{"smiles": "Cc1nc(OC[C@@H](O)CNC(C)(C)C)c(C#N)s1", "MAP": 21}
{"smiles": "CC(C)(C)NCC(O)COc1nc2ccncc2cc1C#N", "note": "(configuration not stated)", "MAP": 22}
{"smiles": "CSc1nc(OCC(O)CNC(C)(C)C)c(C(N)=O)s1", "note": "(configuration not stated)", "MAP": 11}
{"smiles": "CC(C)(C)NCC(O)COc1ncsc1C#N", "note": "(configuration not stated)", "MAP": 37}
{"smiles": "CC(C)(C)NCC(O)COc1nccnc1C#N", "note": "(configuration not stated)", "MAP": 8}
{"smiles": "CC(C)(C)NCC(O)COc1ccsn1", "note": "(configuration not stated)", "MAP": 22}
{"smiles": "Cc1nc(OCC(O)CNC(C)(C)C)c(C(N)=O)s1", "note": "(racemic)", "MAP": 23}
{"smiles": "CC(C)NCC(O)COc1cccc2ccccc12", "note": "(configuration not stated) [PROPRANOLOL]", "MAP": 14}
{"tested_on": "Rattus norvegicus", "assay": "(§3) Tested for maximum fall in mean arterial pressure in Spontaneously hypertensive rats after peroral administration by using 1% methyl cellulose as vehicle at 5 mg/kg", "format": "functional", "conditions": "route oral", "units": {"MAP": "mmHg"}}
{"smiles": "CC(C)(C)NCC(O)COc1nscc1Br", "note": "(configuration not stated)", "MAP": 41}
{"smiles": "CC(C)(C)NCC(O)COc1nc2ncccc2cc1C#N", "note": "(configuration not stated)", "MAP": 22}
{"smiles": "CC(C)(C)NC[C@H](O)COc1nc(-c2ccccc2)sc1C#N", "MAP": 11}
{"smiles": "Cc1sc(-c2ccncc2)nc1OC[C@@H](O)CNC(C)(C)C", "MAP": 8}
{"smiles": "CC(C)(C)NCC(O)COc1ncsc1C#N", "note": "(configuration not stated)", "MAP": 42}
{"smiles": "CC(C)(C)NCC(O)COc1nsnc1C#N", "note": "(configuration not stated)", "MAP": 9}
{"smiles": "CC(C)(C)NCC(O)COc1ccsn1", "note": "(configuration not stated)", "MAP": 26}
{"smiles": "Cc1nc(OCC(O)CNC(C)(C)C)c(C(N)=O)s1", "note": "(racemic)", "MAP": 30}
{"smiles": "CC(C)NCC(O)COc1cccc2ccccc12", "note": "(configuration not stated) [PROPRANOLOL]", "MAP": 7}
{"tested_on": "Rattus norvegicus", "assay": "as §3", "format": "functional", "conditions": "route oral, 5 mg/kg"}
{"smiles": "CC(C)(C)NCC(O)COc1nscc1C#N", "note": "(configuration not stated)", "MAP": "27 mmHg and 9 mmHg"}
{"tested_on": "Rattus norvegicus", "assay": "Tested for maximum fall in mean arterial pressure in Spontaneously hypertensive rats after peroral administration by using 1% methyl cellulose as vehicle at 80 mg/kg", "format": "functional", "conditions": "route oral", "units": {"MAP": "mmHg"}}
{"smiles": "CC(C)(C)NC[C@H](O)COc1nc(-c2ccccc2)sc1C#N", "MAP": 14}
{"smiles": "Cc1sc(-c2ccccc2)nc1OC[C@@H](O)CNC(C)(C)C", "MAP": 12}
{"tested_on": "Rattus norvegicus", "assay": "Comparative effect on Maximum fall in mean arterial pressure of spontaneously hypertensive rat at the dose 1.25 mg/kg per os", "format": "functional, Artery", "conditions": "not given", "units": {"MAP": "mmHg"}}
{"smiles": "CC(C)(C)NC[C@H](O)COc1nsnc1N1CCOCC1", "note": "[TIMOLOL]", "MAP": -1}
{"tested_on": "Canis familiaris", "assay": "Tested for increase in iliac blood flow was measured in anesthetized dogs after timolol administered intravenous at dose 2000 mg/kg", "format": "functional, Canis lupus familiaris, Artery", "conditions": "not given", "how_it_was_run": "as §2", "units": {"Activity": "mL/min"}}
{"smiles": "CC(C)(C)NCC(O)COc1nscc1C#N", "note": "(configuration not stated)", "Activity": 20}
{"smiles": "CC(C)(C)NCC(O)COc1ncccc1C#N", "note": "(configuration not stated)", "Activity": 90}
{"tested_on": "Canis familiaris", "assay": "Tested for increase in iliac blood flow was measured in anesthetized dogs after timolol administered intravenously at dose 800 µg/kg", "conditions": "not given", "units": {"Activity": "mL/min"}}
{"smiles": "CC(C)(C)NCC(O)COc1ncccc1C#N", "note": "(configuration not stated)", "Activity": 38}
